# Legend:
# [1] = system: Mycobacterium tuberculosis; test: Antimycobacterial activity against Mycobacterium tuberculosis H37RvMA ATCC 27294 cultured in protein-based Middlebrook 7H9 medium supplemented with glucose, albumin-dextrose-catalase and Tween 80 assessed as inhibition of bacterial growth incubated for 7 days in by alamar blue staining based assay; assay type: functional; details: H37RvMA ATCC 27294, 168 h
# Method in brief: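 Broth microdilution MIC90 assay against H37RvMa (ATCC 27294). Culture grown to OD600 0.6–0.7, diluted 1:500. Compounds come from 10 mM DMSO stocks and are run as duplicate two-fold dilutions over 10 wells. Plates incubated at 37 °C, 5% CO2, humidified. AlamarBlue added on day 7 and incubated 24 h more, then read on day 8, visually (blue = no growth) or by fluorescence (excitation 540 nm).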
# [2] = system: Mycobacterium tuberculosis; test: Antimycobacterial activity against Mycobacterium tuberculosis H37RvMA ATCC 27294 cultured in non protein-based Middlebrook 7H9 medium supplemented with glucose-casitone-tyloxapol assessed as inhibition of bacterial growth incubated for 7 days in by alamar blue staining based assay; assay type: functional; details: H37RvMA ATCC 27294, 168 h
# Method in brief: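 Medium is 7H9 with 0.03% Casitone, 0.4% glucose and 0.05% Tyloxapol. H37RvMa is grown to OD600 0.6–0.7 and diluted 1:500. Duplicate two-fold dilutions over 10 wells come from 10 mM DMSO stocks. Incubation at 37 °C, 5% CO2. AlamarBlue added on day 7. The MIC90 is the lowest concentration with no visible growth on day 8, or is read by fluorescence.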
# CHO-K1 = test: Cytotoxicity against CHOK1 cells assessed as reduction in cell viability incubated for 48 hrs by MTT assay; assay type: cell-based; details: Cricetulus griseus, CHO-K1, 48 h
# Method in brief: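 CHO-K1 cells seeded at 10^5 cells/well 24 h before exposure, medium then replaced with fresh medium containing compound; 48 h at 37 °C, 5% CO2, MTT added at 44 h for 4 h, formazan dissolved in DMSO, OD read at 540 nm. Triplicates; DMSO stocks 2 mg/mL, poorly soluble samples as suspensions; emetine reference; IC50 from non-linear dose-response fit.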
Structure (SMILES),MIC90 [1],MIC90 [2],IC50 (CHO-K1)
CC(=O)O[C@H]1C[C@@]2(C)[C@@H](C[C@@H](O)[C@H]3[C@@]4(C)CC[C@@H](O)[C@@H](C)[C@@H]4CC[C@@]32C)/C1=C(\CCC=C(C)C)C(=O)Nc1ccc(C)cc1,125 µM,> 125 µM,> 50 µM
COc1ccccc1NC(=O)/C(CCC=C(C)C)=C1\[C@@H](OC(C)=O)C[C@@]2(C)[C@H]1C[C@@H](O)[C@H]1[C@@]3(C)CC[C@@H](O)[C@@H](C)[C@@H]3CC[C@@]12C,43.2 µM,6.2 µM,46.1 µM
CC(=O)O[C@H]1C[C@@]2(C)[C@@H](C[C@@H](O)[C@H]3[C@@]4(C)CC[C@@H](O)[C@@H](C)[C@@H]4CC[C@@]32C)/C1=C(\CCC=C(C)C)C(=O)N[C@@H](C)c1ccc(F)cc1,> 125 µM,7.59 µM,47.4 µM
CC(=O)O[C@H]1C[C@@]2(C)[C@@H](C[C@@H](O)[C@H]3[C@@]4(C)CC[C@@H](O)[C@@H](C)[C@@H]4CC[C@@]32C)/C1=C(\CCC=C(C)C)C(=O)Nc1ccc(O)cc1,> 125 µM,6.9 µM,45.4 µM
CC(=O)O[C@H]1C[C@@]2(C)[C@@H](C[C@@H](O)[C@H]3[C@@]4(C)CC[C@@H](O)[C@@H](C)[C@@H]4CC[C@@]32C)/C1=C(\CCC=C(C)C)C(=O)N[C@@H](C(N)=O)c1ccccc1,15.7 µM,9.1 µM,> 50 µM
CC(=O)O[C@H]1C[C@@]2(C)[C@@H](C[C@@H](O)[C@H]3[C@@]4(C)CC[C@@H](O)[C@@H](C)[C@@H]4CC[C@@]32C)/C1=C(\CCC=C(C)C)C(=O)NCc1ccc(S(N)(=O)=O)cc1,62.3 µM,2.71 µM,30.2 µM
CC(=O)O[C@H]1C[C@@]2(C)[C@@H](C[C@@H](O)[C@H]3[C@@]4(C)CC[C@@H](O)[C@@H](C)[C@@H]4CC[C@@]32C)/C1=C(\CCC=C(C)C)C(=O)NC(C)c1ccc(C)cc1 (mixture of isomers),> 125 µM,2.91 µM,47.9 µM
CC(=O)O[C@H]1C[C@@]2(C)[C@@H](C[C@@H](O)[C@H]3[C@@]4(C)CC[C@@H](O)[C@@H](C)[C@@H]4CC[C@@]32C)/C1=C(\CCC=C(C)C)C(=O)NC1(c2ccccc2)CC1,> 125 µM,13.9 µM,36.8 µM
CC(=O)O[C@H]1C[C@@]2(C)[C@@H](C[C@@H](O)[C@H]3[C@@]4(C)CC[C@@H](O)[C@@H](C)[C@@H]4CC[C@@]32C)/C1=C(\CCC=C(C)C)C(=O)N[C@H](C)c1ccccc1,> 125 µM,11 µM,47.6 µM
CC(=O)O[C@H]1C[C@@]2(C)[C@@H](C[C@@H](O)[C@H]3[C@@]4(C)CC[C@@H](O)[C@@H](C)[C@@H]4CC[C@@]32C)/C1=C(\CCC=C(C)C)C(=O)Nc1ccc(F)cc1,125 µM,125 µM,39.9 µM
CC(=O)O[C@H]1C[C@@]2(C)[C@@H](C[C@@H](O)[C@H]3[C@@]4(C)CC[C@@H](O)[C@@H](C)[C@@H]4CC[C@@]32C)/C1=C(\CCC=C(C)C)C(=O)N[C@@H](C)C1CCCCC1,> 125 µM,4.5 µM,44.7 µM
CC(=O)O[C@H]1C[C@@]2(C)[C@@H](C[C@@H](O)[C@H]3[C@@]4(C)CC[C@@H](O)[C@@H](C)[C@@H]4CC[C@@]32C)/C1=C(\CCC=C(C)C)C(=O)N[C@H](C)C1CCCCC1,> 125 µM,7.45 µM,> 50 µM
CO[C@H]1/C=C/O[C@@]2(C)Oc3c(C)c(O)c4c(O)c(c(/C=N/N5CCN(C)CC5)c(O)c4c3C2=O)NC(=O)/C(C)=C\C=C\[C@H](C)[C@H](O)[C@@H](C)[C@@H](O)[C@@H](C)[C@H](OC(C)=O)[C@@H]1C [RIFAMPIN],0.009 µM,0.02 µM,
CC(=O)O[C@H]1C[C@@]2(C)[C@@H](C[C@@H](O)[C@H]3[C@@]4(C)CC[C@@H](O)[C@@H](C)[C@@H]4CC[C@@]32C)/C1=C(\CCC=C(C)C)C(=O)N[C@H](C)c1ccc(F)cc1,> 125 µM,> 125 µM,8.24 µM
CC(=O)O[C@H]1C[C@@]2(C)[C@@H](C[C@@H](O)[C@H]3[C@@]4(C)CC[C@@H](O)[C@@H](C)[C@@H]4CC[C@@]32C)/C1=C(\CCC=C(C)C)C(=O)NC(C)c1ccc(F)cc1 (mixture of isomers),> 125 µM,19.8 µM,45.3 µM
CC(=O)O[C@H]1C[C@@]2(C)[C@@H](C[C@@H](O)[C@H]3[C@@]4(C)CC[C@@H](O)[C@@H](C)[C@@H]4CC[C@@]32C)/C1=C(\CCC=C(C)C)C(=O)NCc1ccccc1,125 µM,> 125 µM,44.1 µM
CC(=O)O[C@H]1C[C@@]2(C)[C@@H](C[C@@H](O)[C@H]3[C@@]4(C)CC[C@@H](O)[C@@H](C)[C@@H]4CC[C@@]32C)/C1=C(\CCC=C(C)C)C(=O)NC(C)c1ccc(Cl)c(Cl)c1 (mixture of isomers),32.3 µM,7.2 µM,> 50 µM
CC(=O)O[C@H]1C[C@@]2(C)[C@@H](C[C@@H](O)[C@H]3[C@@]4(C)CC[C@@H](O)[C@@H](C)[C@@H]4CC[C@@]32C)/C1=C(\CCC=C(C)C)C(=O)NCc1ccc(F)cc1,125 µM,> 125 µM,40.2 µM
CC(=O)O[C@H]1C[C@@]2(C)[C@@H](C[C@@H](O)[C@H]3[C@@]4(C)CC[C@@H](O)[C@@H](C)[C@@H]4CC[C@@]32C)/C1=C(\CCC=C(C)C)C(=O)NC(C)c1cccnc1 (mixture of isomers),> 125 µM,17.9 µM,> 50 µM
COC(=O)[C@H](NC(=O)/C(CCC=C(C)C)=C1\[C@@H](OC(C)=O)C[C@@]2(C)[C@H]1C[C@@H](O)[C@H]1[C@@]3(C)CC[C@@H](O)[C@@H](C)[C@@H]3CC[C@@]12C)c1ccccc1,38.8 µM,7.1 µM,42.9 µM
CC(=O)O[C@H]1C[C@@]2(C)[C@@H](C[C@@H](O)[C@H]3[C@@]4(C)CC[C@@H](O)[C@@H](C)[C@@H]4CC[C@@]32C)/C1=C(\CCC=C(C)C)C(=O)NC(C)c1ccncc1 (mixture of isomers),125 µM,13 µM,> 50 µM
COc1cccc(NC(=O)/C(CCC=C(C)C)=C2\[C@@H](OC(C)=O)C[C@@]3(C)[C@H]2C[C@@H](O)[C@H]2[C@@]4(C)CC[C@@H](O)[C@@H](C)[C@@H]4CC[C@@]23C)c1,> 125 µM,> 125 µM,42.7 µM
CC(=O)O[C@H]1C[C@@]2(C)[C@@H](C[C@@H](O)[C@H]3[C@@]4(C)CC[C@@H](O)[C@@H](C)[C@@H]4CC[C@@]32C)/C1=C(\CCC=C(C)C)C(=O)NCc1ccc(C)cc1,125 µM,> 125 µM,> 50 µM
CC(=O)O[C@H]1C[C@@]2(C)[C@@H](C[C@@H](O)[C@H]3[C@@]4(C)CC[C@@H](O)[C@@H](C)[C@@H]4CC[C@@]32C)/C1=C(\CCC=C(C)C)C(=O)N[C@@H](C)c1ccccc1,> 125 µM,8.9 µM,46 µM
CC(=O)O[C@H]1C[C@@]2(C)[C@@H](C[C@@H](O)[C@H]3[C@@]4(C)CC[C@@H](O)[C@@H](C)[C@@H]4CC[C@@]32C)/C1=C(\CCC=C(C)C)C(=O)NCc1ccc(O)cc1,125 µM,125 µM,> 50 µM
CC(=O)O[C@H]1C[C@@]2(C)[C@@H](C[C@@H](O)[C@H]3[C@@]4(C)CC[C@@H](O)[C@@H](C)[C@@H]4CC[C@@]32C)/C1=C(\CCC=C(C)C)C(=O)N[C@H](C)c1ccccc1Cl,> 125 µM,10.1 µM,18.2 µM
CC[C@H]1CN2CCc3cc(OC)c(OC)cc3[C@@H]2C[C@@H]1C[C@H]1NCCc2cc(OC)c(OC)cc21 [EMETINE],,,0.02 µM
